ChEMBL document CHEMBL4007505 (J Med Chem, 2017)
Active and inactive are the calls of the source. The calls are words filed in the database; no cut-off is given here.

What was measured:
[1] = biological target: Alpha-2B adrenergic receptor (Homo sapiens, UniProt P18089); assay: Displacement of [3H]Rauwolscine from human adrenergic alpha2B receptor
[2] = biological target: T1, Sodium-dependent dopamine transporter (Homo sapiens, UniProt Q01959); assay: Inhibition of recombinant human DAT expressed in HEK293 cell […] as reduction in [3H]-DA uptake incubated for 22 mins by micro beta scintillation counting analysis
T1 sequence (Q01959 whole entry): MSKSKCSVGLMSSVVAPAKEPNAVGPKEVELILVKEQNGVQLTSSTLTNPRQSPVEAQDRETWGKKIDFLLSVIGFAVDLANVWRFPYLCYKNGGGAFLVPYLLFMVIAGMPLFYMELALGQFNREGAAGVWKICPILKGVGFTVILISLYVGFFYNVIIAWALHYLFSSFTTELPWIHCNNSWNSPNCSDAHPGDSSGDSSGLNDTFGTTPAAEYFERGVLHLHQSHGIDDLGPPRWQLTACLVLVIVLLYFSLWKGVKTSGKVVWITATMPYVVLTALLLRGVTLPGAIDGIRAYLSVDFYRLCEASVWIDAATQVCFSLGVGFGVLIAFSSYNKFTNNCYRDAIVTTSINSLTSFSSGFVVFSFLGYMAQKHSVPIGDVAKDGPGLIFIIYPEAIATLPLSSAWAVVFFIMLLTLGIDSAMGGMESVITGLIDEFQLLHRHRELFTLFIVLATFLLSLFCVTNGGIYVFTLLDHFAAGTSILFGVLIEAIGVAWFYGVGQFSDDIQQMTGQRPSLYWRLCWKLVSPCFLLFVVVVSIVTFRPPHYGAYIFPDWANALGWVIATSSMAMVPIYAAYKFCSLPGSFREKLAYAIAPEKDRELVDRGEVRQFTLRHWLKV

[3] = biological target: T1, Sodium-dependent dopamine transporter; assay: Enhancing of [3H]mazindol binding to recombinant human DAT expressed in HEK293 cell membranes preincubated for 10 mins followed by radioligand addition measured after 90 mins by micro beta scintillation counting analysis; parameters: concentration or dose not given beside the values
Procedure, shortened: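 Membranes of HEK-293 cells stably expressing hDAT, hNET or hSERT. […] Compound preincubated 10 min at room temperature, then [125I]23 (40-80 pM final) or [3H]26 (1-3 nM for DAT and NET, 10-13 nM for SERT) added. Incubated 90 min at room temperature in the dark, then filtered. EC50 or Ki; mean ± SEM.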

[4] = biological target: T2, Adenosine receptor A3 (Mus musculus, UniProt Q61618); assay: Displacement of [125I]N6-(4-amino-3-iodobenzyl)adenosine-5'-N-methyluronamide from mouse A3AR expressed in HEK293T cells pre-incubated for 10 mins before radioligand addition and measured 90 mins after radioligand addition by micro beta scintillation counting analysis relative to control; format: cell-based
T2 sequence (Q61618 whole entry): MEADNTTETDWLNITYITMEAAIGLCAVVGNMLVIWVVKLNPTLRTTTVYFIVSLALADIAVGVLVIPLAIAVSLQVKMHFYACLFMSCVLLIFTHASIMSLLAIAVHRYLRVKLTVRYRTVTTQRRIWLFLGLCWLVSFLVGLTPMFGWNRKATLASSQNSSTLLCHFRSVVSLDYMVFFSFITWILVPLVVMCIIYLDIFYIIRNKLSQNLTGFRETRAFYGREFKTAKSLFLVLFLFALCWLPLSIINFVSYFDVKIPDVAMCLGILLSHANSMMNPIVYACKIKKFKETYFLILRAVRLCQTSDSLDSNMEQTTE

[5] = biological target: Sodium-dependent noradrenaline transporter (Homo sapiens, UniProt P23975); assay: Enhancing of [3H]mazindol binding to recombinant human NET expressed in HEK293 cell membranes preincubated for 10 mins followed by radioligand addition measured after 90 mins by micro beta scintillation counting analysis
Chain of Sodium-dependent noradrenaline transporter (P23975 whole entry): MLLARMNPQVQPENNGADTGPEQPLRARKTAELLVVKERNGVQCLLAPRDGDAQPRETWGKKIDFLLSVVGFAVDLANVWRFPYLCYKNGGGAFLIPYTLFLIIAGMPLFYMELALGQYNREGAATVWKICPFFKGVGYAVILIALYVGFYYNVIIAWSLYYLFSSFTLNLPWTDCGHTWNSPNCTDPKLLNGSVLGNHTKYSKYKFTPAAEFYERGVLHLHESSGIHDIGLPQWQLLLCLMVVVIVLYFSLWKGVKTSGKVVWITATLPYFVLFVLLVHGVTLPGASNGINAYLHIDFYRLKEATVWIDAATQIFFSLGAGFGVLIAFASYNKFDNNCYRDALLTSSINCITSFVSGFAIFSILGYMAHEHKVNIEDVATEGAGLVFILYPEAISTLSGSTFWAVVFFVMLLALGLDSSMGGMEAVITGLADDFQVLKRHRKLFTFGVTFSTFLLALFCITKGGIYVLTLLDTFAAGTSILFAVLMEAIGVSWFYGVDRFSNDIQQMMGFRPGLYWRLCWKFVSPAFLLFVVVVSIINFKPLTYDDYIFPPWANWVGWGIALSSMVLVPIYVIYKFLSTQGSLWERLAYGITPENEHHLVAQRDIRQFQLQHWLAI

[6] = biological target: T3, Alpha-1D adrenergic receptor (Homo sapiens, UniProt P25100); assay: Displacement of [3H]Prazosin from human adrenergic alpha1D receptor
T3 sequence (P25100 whole entry): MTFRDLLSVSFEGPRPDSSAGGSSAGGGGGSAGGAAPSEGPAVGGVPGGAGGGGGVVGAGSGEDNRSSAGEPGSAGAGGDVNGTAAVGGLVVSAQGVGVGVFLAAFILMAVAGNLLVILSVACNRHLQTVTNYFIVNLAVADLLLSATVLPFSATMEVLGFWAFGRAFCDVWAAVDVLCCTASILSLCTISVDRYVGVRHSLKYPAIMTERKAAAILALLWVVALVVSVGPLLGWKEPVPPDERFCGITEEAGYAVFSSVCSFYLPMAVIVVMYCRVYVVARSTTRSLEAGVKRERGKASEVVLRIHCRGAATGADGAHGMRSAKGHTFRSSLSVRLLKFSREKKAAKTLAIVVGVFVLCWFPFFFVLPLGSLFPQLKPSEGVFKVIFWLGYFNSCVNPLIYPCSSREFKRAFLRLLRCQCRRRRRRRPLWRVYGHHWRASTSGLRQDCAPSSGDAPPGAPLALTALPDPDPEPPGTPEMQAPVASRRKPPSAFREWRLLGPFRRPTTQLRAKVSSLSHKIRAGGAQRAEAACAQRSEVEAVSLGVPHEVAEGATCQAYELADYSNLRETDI

[7] = biological target: T4, Adenosine receptor A3 (Homo sapiens, UniProt P0DMS8); assay: Displacement of [125I]N6-(4-amino-3-iodobenzyl)adenosine-5'-N-methyluronamide from human A3AR expressed in HEK293T cells pre-incubated for 10 mins before radioligand addition and measured 90 mins after radioligand addition by micro beta scintillation counting analysis relative to control; format: cell-based, HEK-293T
T4 sequence (P0DMS8 whole entry): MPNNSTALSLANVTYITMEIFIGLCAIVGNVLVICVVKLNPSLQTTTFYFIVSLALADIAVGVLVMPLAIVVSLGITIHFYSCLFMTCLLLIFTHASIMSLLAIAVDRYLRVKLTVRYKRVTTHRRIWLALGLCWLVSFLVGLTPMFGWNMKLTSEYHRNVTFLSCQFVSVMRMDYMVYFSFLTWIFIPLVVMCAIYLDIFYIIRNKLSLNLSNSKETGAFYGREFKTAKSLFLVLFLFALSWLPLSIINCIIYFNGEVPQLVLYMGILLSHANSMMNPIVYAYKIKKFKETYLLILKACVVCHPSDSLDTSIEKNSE

Chain of Alpha-2B adrenergic receptor (P18089 whole entry): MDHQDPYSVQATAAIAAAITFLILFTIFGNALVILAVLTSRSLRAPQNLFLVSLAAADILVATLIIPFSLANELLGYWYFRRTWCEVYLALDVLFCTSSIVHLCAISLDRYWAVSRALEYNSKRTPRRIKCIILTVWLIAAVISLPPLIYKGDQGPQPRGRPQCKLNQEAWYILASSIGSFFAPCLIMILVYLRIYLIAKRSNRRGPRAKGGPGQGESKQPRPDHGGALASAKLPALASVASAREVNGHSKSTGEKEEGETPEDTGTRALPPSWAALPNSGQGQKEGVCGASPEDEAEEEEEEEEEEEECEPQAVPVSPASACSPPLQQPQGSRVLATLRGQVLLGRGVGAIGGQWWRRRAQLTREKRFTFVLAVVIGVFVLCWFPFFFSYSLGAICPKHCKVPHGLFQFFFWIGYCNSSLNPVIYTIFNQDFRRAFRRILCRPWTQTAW

CNc1nc(C#Cc2ccc(Cl)s2)nc2c1ncn2[C@@H]1O[C@H](C(=O)OC)[C@@H](O)[C@H]1O
Ki [1]: 5000 to 10000 nM | IC50 [2]: 396 nM | Activity [3]: 269% | EC50 ([3]; read-out: EC50): 860 nM | Ki [4]: 34 nM | Activity [5]: inactive | Ki [6]: > 10000 nM | Ki [7]: 11.5 nM
